Reference: paper PMC9290503 (British Journal of Clinical Pharmacology, 2021)

Tests used:
[1] = Study 1003 MRD cohorts plasma pharmacokinetics; assay type: in vivo, human; conditions: for AUC0–24, mean (CV%) / AUC0–∞, mean (CV%) / C max, mean (CV%) / t max, median (range) / t ½z, mean (CV%): plasma
[2] = Study 1003 MRD cohorts urine pharmacokinetics; assay type: in vivo, human; conditions: for Aet, mean (CV%) / CLR, mean (CV%) / fe,t, mean (CV%): urine, non‐Japanese
In short: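 Urine was collected pre-dose and over 0–6, 6–12 and 12–24 h on Days 1 and 10 of once-daily oral dosing. Free base was measured by validated UPLC–MS/MS after protein precipitation (calibration 1–2000 ng mL−1; LLOQ 1 ng mL−1). Noncompartmental analysis used nominal intervals; values below LLOQ were treated as zero.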

[3] = Safety and tolerability, Study 1001; assay type: in vivo, human
In short: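 Double-blind, placebo-controlled single oral doses (5–60 mg) in healthy adults aged 18–55, given after at least 10 h fasting, with sentinel dosing in the first cohort. Monitored AEs, physical and neurological exams, vital signs, flagged clinical labs and 12-lead ECG. TEAEs counted from first dose to 30 days after. Semen analysis and serum FSH, LH, testosterone and inhibin B were taken at baseline and one or two spermatogenic cycles post-dose. Follow-up to day 60 (±2).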

[4] = tested on: rodent models of neurodevelopmental disorder; conditions: two rodent models of neurodevelopmental disorder; ref [8]; cited from earlier work
[5] = Study 1001 single-rising-dose plasma pharmacokinetics; assay type: in vivo, human; conditions: for AUC0–24, mean (CV%) / AUC0–∞, mean (CV%) / t max, median (range) / t ½z, mean (CV%): plasma, Study 1001
[6] = Study 1003 CSF pharmacokinetics at steady state; assay type: in vivo, human; conditions: 60 mg q.d.
[7] = tested on: mouse model of Kabuki syndrome; conditions: ref [7], cited from earlier work
[8] = Study 1001 single-dose urine pharmacokinetics; assay type: in vivo, human; conditions: for Aet, mean (CV%) / CLR, mean (CV%) / fe,t, mean (CV%): urine, Study 1001
[9] = 20 mg q.d., non‐Japanese, Day 1
[10] = 20 mg q.d., non‐Japanese, Day 10
[11] = 60 mg q.d., non‐Japanese, Day 1
[12] = 60 mg q.d., non‐Japanese, Day 10
[13] = 160 mg q.d., non‐Japanese, Day 1
[14] = 160 mg q.d., non‐Japanese, Day 10
[15] = after multiple dosing (20–160 mg)

Cl.O=C(NC1CCOCC1)c1csc([C@@H]2C[C@H]2NCC2CC2)c1 [TAK‐418]
PK linearity point estimate, Day 10 AUC0–24 compared with Day 1 AUC0–∞ ([1]; 20 mg q.d.): 1.29
AUC0–24, Japanese vs non‐Japanese participants ([1]; 20 mg, Day 1): 1.21 fold
AUC0–24, Japanese compared with non‐Japanese participants ([1]; 20 mg, Day 10 steady state): approximately the same
PK linearity point estimate, Day 10 AUC0–24 compared with Day 1 AUC0–∞ ([1]; 60 mg q.d.): 1.13
PK linearity point estimate, Day 10 AUC0–24 compared with Day 1 AUC0–∞ ([1]; 160 mg q.d.): 1.06
mean terminal disposition phase half‐life (t ½z) at steady state ([1]; 20–160 mg q.d.): 4.35 to 5.36 h
median t max at steady state ([1]; Day 10, 20–160 mg q.d.): 1.00 to 1.26 h
AUC0–24, mean (CV%) ([1]; 20 mg q.d., Japanese, Day 1): 610.3 (14.4) h*ng mL^−1
AUC0–∞, mean (CV%) ([1]; 20 mg q.d., Japanese, Day 1): 619.0 (14.8) h*ng mL^−1
C max, mean (CV%) ([1]; 20 mg q.d., Japanese, Day 1): 154.7 (6.0) ng mL^−1
t max, median (range) ([1]; 20 mg q.d., Japanese, Day 1): 1.00 (0.50–1.50) h
AUC0–24, mean (CV%) ([1]; 20 mg q.d., Japanese, Day 10): 677.3 (10.9) h*ng mL^−1
C max, mean (CV%) ([1]; 20 mg q.d., Japanese, Day 10): 171.3 (6.0) ng mL^−1
t max, median (range) ([1]; 20 mg q.d., Japanese, Day 10): 1.00 (1.00–1.50) h
t ½z, mean (CV%) ([1]; 20 mg q.d., Japanese, Day 10): 4.350 (14.4) h
AUC0–24, mean (CV%) [1, 9]: 503.3 (32.9) h*ng mL^−1
AUC0–∞, mean (CV%) [1, 9]: 515.3 (33.4) h*ng mL^−1
C max, mean (CV%) [1, 9]: 85.2 (33.8) ng mL^−1
t max, median (range) [1, 9]: 1.75 (1.00–3.00) h
AUC0–24, mean (CV%) [1, 10]: 668.2 (34.2) h*ng mL^−1
C max, mean (CV%) [1, 10]: 117.8 (30.1) ng mL^−1
t max, median (range) [1, 10]: 1.26 (1.00–2.00) h
t ½z, mean (CV%) [1, 10]: 4.997 (10.1) h
AUC0–24, mean (CV%) [1, 11]: 1445.5 (24.4) h*ng mL^−1
AUC0–∞, mean (CV%) [1, 11]: 1476.7 (25.4) h*ng mL^−1
C max, mean (CV%) [1, 11]: 276.0 (21.6) ng mL^−1
t max, median (range) [1, 11]: 1.50 (1.00–4.00) h
AUC0–24, mean (CV%) [1, 12]: 1660.5 (25.4) h*ng mL^−1
C max, mean (CV%) [1, 12]: 307.2 (17.0) ng mL^−1
t max, median (range) [1, 12]: 1.250 (1.00–3.00) h
t ½z, mean (CV%) [1, 12]: 4.923 (17.8) h
AUC0–24, mean (CV%) [1, 13]: 3747.3 (6.4) h*ng mL^−1
AUC0–∞, mean (CV%) [1, 13]: 3822.0 (5.7) h*ng mL^−1
C max, mean (CV%) [1, 13]: 679.3 (28.8) ng mL^−1
t max, median (range) [1, 13]: 1.50 (1.00–3.00) h
AUC0–24, mean (CV%) [1, 14]: 4058.3 (6.1) h*ng mL^−1
C max, mean (CV%) [1, 14]: 697.7 (14.7) ng mL^−1
t max, median (range) [1, 14]: 1.00 (1.00–1.50) h
t ½z, mean (CV%) [1, 14]: 5.357 (8.7) h
renal clearance [2, 15]: 5.12 to 7.81 L/h
renal excretion [2, 15]: 15.45–20.06%
Aet, mean (CV%) ([2]; 20 mg q.d., Day 1): 2.858 (25.1) mg
CLR, mean (CV%) ([2]; 20 mg q.d., Day 1): 5.813 (16.4) L h^−1
fe,t, mean (CV%) ([2]; 20 mg q.d., Day 1): 14.283 (25.1) %
Aet, mean (CV%) ([2]; 20 mg q.d., Day 10): 3.090 (28.4) mg
CLR, mean (CV%) ([2]; 20 mg q.d., Day 10): 5.120 (38.2) L h^−1
fe,t, mean (CV%) ([2]; 20 mg q.d., Day 10): 15.453 (28.4) %
Aet, mean (CV%) ([2]; 60 mg q.d., Day 1): 11.423 (28.4) mg
CLR, mean (CV%) ([2]; 60 mg q.d., Day 1): 8.365 (41.5) L h^−1
fe,t, mean (CV%) ([2]; 60 mg q.d., Day 1): 19.050 (28.4) %
Aet, mean (CV%) ([2]; 60 mg q.d., Day 10): 11.087 (31.1) mg
CLR, mean (CV%) ([2]; 60 mg q.d., Day 10): 6.740 (25.1) L h^−1
fe,t, mean (CV%) ([2]; 60 mg q.d., Day 10): 18.475 (31.1) %
Aet, mean (CV%) ([2]; 160 mg q.d., Day 1): 28.500 (11.0) mg
CLR, mean (CV%) ([2]; 160 mg q.d., Day 1): 7.583 (4.9) L h^−1
fe,t, mean (CV%) ([2]; 160 mg q.d., Day 1): 17.800 (11.0) %
Aet, mean (CV%) ([2]; 160 mg q.d., Day 10): 32.067 (37.3) mg
CLR, mean (CV%) ([2]; 160 mg q.d., Day 10): 7.807 (32.7) L h^−1
fe,t, mean (CV%) ([2]; 160 mg q.d., Day 10): 20.060 (37.2) %
semen parameters or serum hormone levels ([3]; 23 male participants): no clinically relevant changes
laboratory test results, vital signs or electrocardiogram readings ([3]; Study 1001): No clinically significant changes
nausea, most common TAK‐418‐related TEAE ([3]; Study 1001): reported in one participant administered TAK‐418 15 mg and another administered TAK‐418 40 mg
serious AEs, suicidal ideation/behaviour, deaths ([3]; Study 1001): no serious AEs (SAEs), suicidal ideation/behaviour or deaths were reported
testicular pain ([3]; one at 15 mg (unrelated), one at 40 mg (study‐drug related)): two men given TAK‐418 reported testicular pain
participants reporting TEAEs ([3]; single dose 5–60 mg while fasting, 13 participants): 43%
severity of TEAEs ([3]; single dose up to 60 mg): mild
upper respiratory tract infection (most common TEAE) ([3]; single dose, n = 3): 10%
autism symptoms [4]: improved autism symptoms
t ½z ([5]; healthy volunteers, across both studies and doses): 3.13 to 5.36 h
AUC0–24, mean (CV%) ([5]; single oral dose 5 mg): 89.3 (41.1) h*ng mL^−1
AUC0–∞, mean (CV%) ([5]; single oral dose 5 mg): 92.2 (43.3) h*ng mL^−1
t max, median (range) ([5]; single oral dose 5 mg): 1.00 (0.98–1.02) h
t ½z, mean (CV%) ([5]; single oral dose 5 mg): 3.133 (14.8) h
AUC0–24, mean (CV%) ([5]; single oral dose 15 mg): 295.8 (21.5) h*ng mL^−1
AUC0–∞, mean (CV%) ([5]; single oral dose 15 mg): 302.2 (21.8) h*ng mL^−1
t max, median (range) ([5]; single oral dose 15 mg): 1.00 (1.00–2.00) h
t ½z, mean (CV%) ([5]; single oral dose 15 mg): 4.375 (9.0) h
AUC0–24, mean (CV%) ([5]; single oral dose 30 mg, fasted): 646.3 (7.9) h*ng mL^−1
AUC0–∞, mean (CV%) ([5]; single oral dose 30 mg, fasted): 661.3 (7.9) h*ng mL^−1
t max, median (range) ([5]; single oral dose 30 mg, fasted): 1.00 (0.50–1.00) h
t ½z, mean (CV%) ([5]; single oral dose 30 mg, fasted): 4.772 (11.0) h
AUC0–24, mean (CV%) ([5]; single oral dose 40 mg): 690.2 (24.0) h*ng mL^−1
AUC0–∞, mean (CV%) ([5]; single oral dose 40 mg): 700.0 (24.5) h*ng mL^−1
t max, median (range) ([5]; single oral dose 40 mg): 1.25 (1.00–1.52) h
t ½z, mean (CV%) ([5]; single oral dose 40 mg): 3.868 (12.7) h
AUC0–24, mean (CV%) ([5]; single oral dose 60 mg): 1553.5 (29.4) h*ng mL^−1
AUC0–∞, mean (CV%) ([5]; single oral dose 60 mg): 1584.3 (29.9) h*ng mL^−1
t max, median (range) ([5]; single oral dose 60 mg): 1.00 (1.00–1.00) h
t ½z, mean (CV%) ([5]; single oral dose 60 mg): 4.220 (14.9) h
mean C max in CSF ([6]; Day 10, CV% 24.7): 85.20 ng mL^ −1
mean AUC0–24 in CSF ([6]; Day 10, CV% 26.5): 611.0 ng·h/mL
visuospatial learning and memory defects ([7]; after 2 weeks of treatment, compared with vehicle control): visuospatial learning and memory defects were rescued
H3K4 histone modification defects ([7]; mouse model of Kabuki syndrome): rescued H3K4 histone modification defects
adult neurogenesis in the hippocampus ([7]; mouse model of Kabuki syndrome): dose‐dependently normalized adult neurogenesis in the hippocampus
renal clearance ([8]; 20–160 mg dose range, single dose (Tables 3 and 4)): 5.81 to 8.68 L/h
recovered unchanged from urine ([8]; after 20–160 mg dosing, single dose (Tables 3 and 4)): 13.3–19.5%
Aet, mean (CV%) ([8]; single oral dose 30 mg, fasted): 5.708 (13.0) mg
CLR, mean (CV%) ([8]; single oral dose 30 mg, fasted): 8.683 (16.3) L h^−1
fe,t, mean (CV%) ([8]; single oral dose 30 mg, fasted): 19.022 (13.0) %
Aet, mean (CV%) ([8]; single oral dose 40 mg): 5.333 (18.8) mg
CLR, mean (CV%) ([8]; single oral dose 40 mg): 8.173 (38.1) L h^−1
fe,t, mean (CV%) ([8]; single oral dose 40 mg): 13.335 (18.8) %
Aet, mean (CV%) ([8]; single oral dose 60 mg): 11.677 (35.2) mg
CLR, mean (CV%) ([8]; single oral dose 60 mg): 7.242 (13.4) L h^−1
fe,t, mean (CV%) ([8]; single oral dose 60 mg): 19.472 (35.2) %
recovered unchanged from urine ([8]; within 24 hours): Approximately 20%
